Compound activity (PubChem BioAssay)
Hits are enriched below; roughly 2.6% of the tested compounds scored in any of these assays.
IMP-1 inhibitor = inhibitors of Pseudomonas aeruginosa IMP-1 metallo-beta-lactamase | purified IMP-1, nitrocefin hydrolysis, epi-absorbance fluorescence | inhibition, % at 5.6 µM | actives 0.45% (n = 290,000);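 active = inhibition above the mean plus 3 SD of all compounds in the same screening run, cut at about 4.5% in these data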;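 also: 0% = IMP-1 with DMSO and 100% = DMSO wells lacking enzyme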
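System: purified IMP-1; amount: IMP-1 0.2 nM before substrate addition; compound: single dose, 5.6 µM; times: 25 °C, 15 min preincubation, 25 min reaction; signal: Epi-absorbance via hydrolysed-nitrocefin quenching of white-plate fluorescence, 480/530 nm, EDTA stop; benchmarks: DMSO with and without IMP-1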
Calb FLC = affects C. albicans growth with fluconazole; growth inhibition, % (test concentration not listed); actives 0.57% (n = 300,000); AID 1979; C. albicans CaCi-2 + fluconazole, Alamar Blue growth, 48 h;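 active = growth inhibition above about 58% in most replicates, limit read from the data, passing the limit was not always enough; inconclusive = exactly half the replicates above a set limit; inactive = most replicates below a set limit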;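 also: all wells also contain fluconazole at 8 µg/ml as a sub-toxic cotreatment; 0% = median of DMSO wells and 100% = median of geldanamycin control wells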
PHOSPHO1 inh = PHOSPHO1 (human) inhibition; Q8TCT1; recombinant PHOSPHO1, absorbance phosphatase assay; inhibition, % at 13.3 µM; actives 1.1% (n = 290,000); AID 1565; in the data active = inhibition above about 60%
Target sequence (Q8TCT1 whole entry, looked up): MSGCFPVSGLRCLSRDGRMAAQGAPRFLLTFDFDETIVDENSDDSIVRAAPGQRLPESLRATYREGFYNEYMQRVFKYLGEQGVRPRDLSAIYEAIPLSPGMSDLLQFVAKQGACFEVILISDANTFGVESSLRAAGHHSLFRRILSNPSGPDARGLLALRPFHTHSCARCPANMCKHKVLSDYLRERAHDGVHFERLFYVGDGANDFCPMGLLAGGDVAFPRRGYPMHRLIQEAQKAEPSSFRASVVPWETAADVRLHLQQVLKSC
ASAP1 inh = inhibitors of human ASAP1 ArfGAP activity. actives 0.19% (n = 360,000). ASAP1-stimulated ARF1 GTP hydrolysis, GDP FP detection. inhibition, % at 16.5 µM. Q9ULH1; in the data active = inhibition above about 25%;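 also: 0% = vehicle with enzyme and substrate and 100% = no enzyme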
VIM-2 inh = inhibitors of Pseudomonas aeruginosa VIM-2 metallo-beta-lactamase; purified VIM-2, nitrocefin hydrolysis, epi-absorbance fluorescence; actives 0.89% (n = 290,000); inhibition, % at 5.6 µM;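 active = inhibition above the mean of all tested compounds plus 3 SD, cutoff set per screening run, cut at about 7.5% in these data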;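 also: red hydrolysis product quenches plate fluorescence so inhibitors raise well fluorescence; 0% = enzyme with DMSO and 100% = DMSO without enzyme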
ARFGAP1 inh = inhibitors of rat ARFGAP1 | Q62848 | Arfgap1-stimulated ARF1 GTP hydrolysis, GDP FP detection | inhibition, % at 16.5 µM | actives 0.26% (n = 360,000) | AID 651572;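 active = inhibition above a per-plate limit, mean inhibition of low control wells plus 3 SD, cut at about 25% in these data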;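 also: 0% = DMSO wells with enzyme and 100% = wells lacking Arfgap1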
Target sequence (Q62848 1-136 limits assumed): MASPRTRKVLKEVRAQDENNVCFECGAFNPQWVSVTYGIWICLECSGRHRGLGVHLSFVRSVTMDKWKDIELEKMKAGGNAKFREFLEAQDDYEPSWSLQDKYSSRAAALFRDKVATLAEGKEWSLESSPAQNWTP
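Replicates: Single well per compound | Assay system: Truncated rat Arfgap1 GAP domain | Control set: No-Arfgap1 wells (100%) versus DMSO full-reaction wells (0%) | Times: Enzyme reaction 120 min at 25 °C after 20 min preincubation | Reagent: Human ARF1(Δ1-17)-GTP substrate | Measured by: Tracer-displacement fluorescence polarization with EDTA stop, 620/688 nm | Measure: Percent inhibition of Arfgap1-stimulated GTP hydrolysis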
ARFGAP1 inh conf = rat ARFGAP1 inhibition, confirmed; ARFGAP1-stimulated ARF1 GTP hydrolysis, GDP tracer FP; AID 651608; shares compounds with ARFGAP1 inh; inhibition, % at 16.5 µM; actives 30% (n = 890);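 active = average inhibition over triplicates above the hit cutoff set in the earlier primary screen, cut at about 25% in these data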;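 also: 0% = Arfgap1 plus ARF1-GTP with DMSO and 100% = wells lacking Arfgap1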
Starred values were filed as active, the others as inactive; ? = inconclusive; . = no result shown.

SMILES | IMP-1 inhibitor | Calb FLC | PHOSPHO1 inh | ASAP1 inh | VIM-2 inh | ARFGAP1 inh | ARFGAP1 inh conf
CCOC(=O)C1=C(CBr)NC(=O)NC1C (configuration not stated) | -3.4 | -0.3 | -47.6 | 9.3 | -1.0 | 32.7* | 0.5
Oc1ccc(Br)cc1-c1cc(-c2ccccc2)n[nH]1 | -7.0 | 7.6 | 16.6 | 11.8 | -6.4 | 20.6 | .
O=C(Cn1c2ccc(F)cc2c2nc3n(c(=O)c21)CCS3)Nc1ccccc1C(F)(F)F | -4.2 | 1.5 | 8.4 | 22.2 | -1.3 | 30.2* | 41.8*
O=C(CCCN1C(=O)C(=Cc2ccc3c(c2)OCO3)SC1=S)Nc1ccc(C(=O)O)c(O)c1 | . | . | . | 13.9 | . | 12.5 | .
CCCN(CCC)S(=O)(=O)c1cccc(C(=O)Nc2ccc3c(c2)OCO3)c1 | 0.8 | ? | 10.8 | 16.7 | -1.4 | 47.3* | 1.9
COc1ccc(C(=O)NC(=S)N2CCCC2)cc1 | 0.4 | -2.6 | -72.0 | 2.5 | -5.0 | -6.0 | .
COc1cc(/C=N/NC(=O)c2ccccc2)ccc1O | -2.6 | -1.3 | 5.0 | -8.8 | -2.2 | -3.1 | .
N/C(=N\OC(=O)c1ccccc1[N+](=O)[O-])c1cccnc1 | -1.6 | -6.1 | 15.2 | 1.9 | -0.3 | 3.3 | .
Cc1ccc(C2CC2c2n[nH]c(=S)n2-c2cccc(C)c2)cc1 (configuration not stated) | -2.8 | -33.2 | -66.0 | -7.9 | -5.6 | 0.2 | .
CS(=O)(=O)N1CCN(C(=O)COc2ccccc2)CC1 | -1.5 | 2.9 | 47.1 | -1.5 | 1.4 | 25.4* | -1.5
O=C(O)CCC(=O)Nc1cccc(C(=O)Nc2cccc(Cl)c2)c1 | -0.6 | 15.2 | 32.3 | 3.7 | -1.1 | 63.2* | 0.1
O=C(Nc1ccc(-c2nc3ccccc3[nH]2)cc1)c1ccc2c(c1)OCO2 | 28.1* | 6.1 | 21.8 | 20.9 | -0.4 | 25.8* | 31.7*
C=CC1CN2CCC1CC2C(O)c1ccnc2ccc(OC)cc12 (configuration not stated) | . | . | . | 5.7 | . | 7.8 | .
COc1ccc(NC(=O)/C(C#N)=C/c2cc(C)n(-c3ccc(N4CCOCC4)c([N+](=O)[O-])c3)c2C)cc1 | -2.5 | -8.8 | -2.9 | 9.1 | -0.9 | 2.0 | .
CCCC(=O)N1CCCC1(C)C(=O)Nc1ccc(-n2cccc2)cc1 (configuration not stated) | . | . | . | -2.5 | . | 24.6* | -7.1
Cc1ccccc1NC(=O)Cc1nc(COC(=O)c2cc([N+](=O)[O-])ccc2N)cs1 | -3.2 | 3.4 | -16.3 | -0.1 | -2.6 | 29.1* | 23.4
Cc1ccc2nc(SCC(=O)NCc3ccccc3Cl)nc(=O)n2c1 | . | -6.3 | . | -15.2 | . | -6.6 | .
Cc1ccc(C)c(NCCCCCCCC(=O)O)c1 | . | . | . | -2.2 | . | 8.4 | .
Cc1ccc2nc(SCC(=O)c3ccc(Cl)cc3)nc(=O)n2c1 | . | 1.2 | . | 15.7 | . | 26.6* | 49.9*
Cc1ccc(S(=O)(=O)N[C@H](CNCc2ccccc2)C(C)C)cc1 | . | . | . | 4.4 | . | 4.5 | .
COc1ccc(N2C(=O)c3n[nH]c(C(C)C)c3C2c2ccccc2)cc1 (configuration not stated) | . | . | . | -2.6 | . | -0.1 | .
Cc1cc(=O)n(-c2ccc(C(=O)O)cc2)[nH]1 | -3.0 | -2.5 | -17.9 | 4.9 | 0.2 | 27.9* | -1.4
CSCC[C@H](NC(=O)COc1cc2c(c3oc(=O)c(C)c(C)c13)CCC(C)(C)O2)C(=O)O | -1.7 | -13.4 | 36.0 | -1.9 | 2.7 | -3.1 | .
O=c1cc(Nc2ccc3c(c2)OCCO3)[nH]c(=O)n1Cc1ccc(F)cc1 | -2.8 | -10.3 | -16.5 | -4.5 | -5.0 | 26.9* | -1.8
Cc1cc(Br)cn2c(Cc3ccccc3)c(C3CCCCC3)nc12 | . | . | . | -6.5 | . | 155.0* | 2.3
COCCNC(=O)c1ccc(CSc2nc3ccccc3s2)cc1 | 0.7 | 2.8 | 38.3 | -20.4 | 1.0 | -0.1 | .
COc1ccc(OC)c(-n2nnnc2SCC(=O)Nc2ccc3c(c2)OCCO3)c1 | -1.9 | 0.9 | -2.2 | 10.5 | -1.2 | 48.9* | 45.0*
